The species entered for assay [1] is Rattus norvegicus. Description: Evaluated for its potency (IC 50) against potassium Chloride (KCl) (at a dose level of 40 mM) induced aortic contractions in male Sprague-Dawley rats. In kind it is functional. Conditions: Aorta. The method, boiled down: (§1)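 Thoracic aorta segments (2.5 cm) from male Sprague–Dawley rats (250–300 g) were equilibrated 1–1.5 h, then contracted with NE 1×10^-7 M or KCl 40 mM, final bath levels. Compound was added in rising concentrations, up to 30 min per step. Tension was taken as % of pre-drug control, fatigue-adjusted. Per-tissue probit transform with linear regression gave IC50.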

The species entered for assay [2] is Rattus norvegicus. As to the kind of experiment: Evaluated for its potency against norepinephrine (NE) (at a dose level of 10 E-7 M) induced aortic contractions in male Sprague-Dawley rats. The class given is functional. To be noted: Aorta. The method, boiled down: as §1

These results are taken from ChEMBL document CHEMBL1122045, “Synthesis and pharmacological evaluation of reduced diastereoisomeric and quaternary ammonium derivatives of calcium antagonistic (methylenedioxy)indenes on the isolated rat aorta” (J Med Chem, 1982).

Consider `CCCCC1=Cc2cc3c(cc2C1N(C)C)OCO3` (stereo not given), for which the results for the IC50 in the assay listed under Rattus norvegicus [1] and in the assay filed under Rattus norvegicus [2] were 20.3 µM and 74.1 µM, respectively.
For `CCC[C@@H]1Cc2cc3c(cc2[C@H]1N(C)C)OCO3`, in that order: 98.9 µM and 383 µM.
In the same order, the values of `CCCC[C@@H]1Cc2cc3c(cc2[C@H]1N(C)C)OCO3` are 31.1 µM and 151 µM.
In the same order, the values of `CCCC[C@@H]1Cc2cc3c(cc2[C@@H]1N(C)C)OCO3` are 17.4 µM and 37.9 µM.
`CCC[C@@H]1Cc2cc3c(cc2[C@@H]1N(C)C)OCO3`: the figures for the IC50 in the assay listed under Rattus norvegicus [1] and in the assay listed under Rattus norvegicus [2] were 30 µM and 59.4 µM, respectively.
For `CCCC1=Cc2cc3c(cc2C1N(C)C)OCO3` (stereo not given), in that order: 21.4 µM and 78.2 µM.
For the compound `CCCC1=Cc2cc3c(cc2C1[N+](C)(C)C)OCO3` (stereo not given), the IC50 in the assay listed under Rattus norvegicus [1] was determined as 547 µM; in the assay listed under Rattus norvegicus [2], 382 µM.
In the same order, the values of `CCCCC1=Cc2cc3c(cc2C1[N+](C)(C)C)OCO3` (stereo not given) are 169 µM and 128 µM.
For `CCC[C@@H]1Cc2cc3c(cc2[C@@H]1[N+](C)(C)C)OCO3`, in that order: 871 µM and 1020 µM.
In the same order, the values of `CCCC[C@@H]1Cc2cc3c(cc2[C@@H]1[N+](C)(C)C)OCO3` are 175 µM and 281 µM.
